{
  "source": "ChEMBL document CHEMBL1123888",
  "about": "“Aldosterone antagonists. 2. Synthesis and biological activities of 11,12-dehydropregnane derivatives” (J Med Chem, 1987)",
  "key": {"[1]": {"target": "T1, Mineralocorticoid receptor (Rattus norvegicus) (UniProt P22199)", "T1 sequence (whole entry)": "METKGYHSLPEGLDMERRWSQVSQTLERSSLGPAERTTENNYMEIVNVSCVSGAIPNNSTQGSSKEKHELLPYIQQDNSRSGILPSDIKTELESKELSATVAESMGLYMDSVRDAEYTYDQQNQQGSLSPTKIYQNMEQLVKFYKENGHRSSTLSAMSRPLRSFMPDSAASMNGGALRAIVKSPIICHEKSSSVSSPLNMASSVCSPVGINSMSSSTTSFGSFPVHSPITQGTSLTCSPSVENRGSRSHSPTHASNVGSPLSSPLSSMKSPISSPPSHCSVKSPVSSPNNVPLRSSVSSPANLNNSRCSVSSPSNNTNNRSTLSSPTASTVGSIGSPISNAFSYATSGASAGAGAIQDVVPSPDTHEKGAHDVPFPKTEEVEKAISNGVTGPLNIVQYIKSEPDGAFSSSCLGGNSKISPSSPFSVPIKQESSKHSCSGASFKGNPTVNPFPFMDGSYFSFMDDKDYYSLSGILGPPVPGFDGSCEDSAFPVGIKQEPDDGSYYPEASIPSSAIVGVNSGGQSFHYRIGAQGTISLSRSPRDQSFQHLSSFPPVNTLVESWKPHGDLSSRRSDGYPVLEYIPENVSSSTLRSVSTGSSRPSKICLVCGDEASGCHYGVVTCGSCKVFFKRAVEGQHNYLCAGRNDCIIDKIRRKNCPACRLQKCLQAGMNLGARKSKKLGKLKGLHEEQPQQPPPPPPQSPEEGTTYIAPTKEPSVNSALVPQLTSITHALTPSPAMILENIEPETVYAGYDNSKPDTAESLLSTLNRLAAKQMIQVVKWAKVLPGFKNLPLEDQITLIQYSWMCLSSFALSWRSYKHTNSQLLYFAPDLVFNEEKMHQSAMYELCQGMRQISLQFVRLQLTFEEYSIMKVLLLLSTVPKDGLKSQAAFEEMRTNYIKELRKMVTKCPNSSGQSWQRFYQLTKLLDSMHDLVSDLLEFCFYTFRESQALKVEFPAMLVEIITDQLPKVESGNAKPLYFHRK", "experiment": "Relative binding affinity to the rat mineralocorticoid receptor determined in rat renal cytosol using [3]Ald as ligand", "in_short": "(§1)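 Renal cytosol came from male Sprague-Dawley rats (4-8 weeks) adrenalectomized bilaterally 1 or 2 days earlier. It was incubated with various competitor concentrations and about 1 nM [3H]Ald for 42-48 h at 0 °C or 100-120 min at 25 °C. Bound and free steroid were separated by DCC.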"}, "[2]": {"target": "T1, Mineralocorticoid receptor (Rattus norvegicus)", "experiment": "Antagonist activity against Mineralocorticoid receptor was determined after subcutaneous administration in Male Sprague Dawley rats", "format": "functional, organism-based", "in_short": "(§2)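 Male rats were bilaterally adrenalectomized (bioassay modified from Kagawa). Ald (1 µg/kg) was given sc, immediately followed by test compound in sesame oil sc or orally. Urine was collected from 2 to 6 h after steroid. Potency came from the urinary Na/K ratio of sample versus control, with 95% confidence limits.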"}, "[3]": {"target": "T1, Mineralocorticoid receptor (Rattus norvegicus)", "experiment": "Antagonist activity against Mineralocorticoid receptor after oral administration in Male Sprague Dawley rats; (-) = negative", "format": "functional, organism-based", "in_short": "as §2"}, "[4]": {"target": "T1, Mineralocorticoid receptor (Rattus norvegicus)", "experiment": "Antagonist activity against Mineralocorticoid receptor after po administration in Male Sprague Dawley rats; (+) =positive", "format": "functional, organism-based", "details": "filed as antagonist", "in_short": "as §2"}, "[5]": {"target": "T1, Mineralocorticoid receptor (Rattus norvegicus)", "experiment": "Relative binding affinity against mineralocorticoid receptor determined in rat renal cytosol using [3]Ald as ligand", "in_short": "as §1"}, "[6]": {"target": "T1, Mineralocorticoid receptor (Rattus norvegicus)", "experiment": "Relative potency compared to Aldosterone;Range is 1.2-1.6", "format": "functional"}, "[7]": {"target": "T2, Progesterone receptor (Rattus norvegicus) (UniProt Q63449)", "T2 sequence (whole entry)": "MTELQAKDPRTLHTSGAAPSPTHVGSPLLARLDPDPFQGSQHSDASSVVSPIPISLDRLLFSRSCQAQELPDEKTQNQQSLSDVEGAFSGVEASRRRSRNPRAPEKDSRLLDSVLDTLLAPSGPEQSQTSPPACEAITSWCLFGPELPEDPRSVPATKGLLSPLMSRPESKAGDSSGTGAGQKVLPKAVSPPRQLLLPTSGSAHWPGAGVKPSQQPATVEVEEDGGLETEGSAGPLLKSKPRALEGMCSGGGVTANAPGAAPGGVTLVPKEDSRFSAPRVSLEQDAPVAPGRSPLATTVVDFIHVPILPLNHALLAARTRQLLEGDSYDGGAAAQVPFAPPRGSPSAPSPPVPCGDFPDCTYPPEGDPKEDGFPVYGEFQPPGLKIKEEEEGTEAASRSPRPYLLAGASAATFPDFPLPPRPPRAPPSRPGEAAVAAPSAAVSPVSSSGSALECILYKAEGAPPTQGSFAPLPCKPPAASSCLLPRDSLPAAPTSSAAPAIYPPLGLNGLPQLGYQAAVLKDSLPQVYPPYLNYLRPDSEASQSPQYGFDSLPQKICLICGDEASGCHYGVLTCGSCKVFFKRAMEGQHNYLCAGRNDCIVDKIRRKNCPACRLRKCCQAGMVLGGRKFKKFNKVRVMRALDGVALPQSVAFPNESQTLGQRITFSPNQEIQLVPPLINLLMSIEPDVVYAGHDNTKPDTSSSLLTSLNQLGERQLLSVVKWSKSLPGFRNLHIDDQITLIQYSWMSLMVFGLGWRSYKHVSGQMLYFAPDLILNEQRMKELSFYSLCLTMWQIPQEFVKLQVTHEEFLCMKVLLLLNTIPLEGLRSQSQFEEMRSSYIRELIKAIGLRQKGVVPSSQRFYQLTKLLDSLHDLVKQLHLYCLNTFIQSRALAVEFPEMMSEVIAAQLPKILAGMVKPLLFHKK", "experiment": "Relative binding affinity against progesterone receptor determined in rat […] cytosol using [3H]DHT as ligand"}, "[8]": {"target": "T1, Mineralocorticoid receptor (Rattus norvegicus)", "experiment": "Relative binding affinity against Mineralocorticoid Receptor in Male Sprague-Dawley rats", "in_short": "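Renal cytosol from male Sprague-Dawley rats (4-8 weeks) adrenalectomized bilaterally 1 or 2 days earlier. Incubated with various competitor concentrations and about 1 nM [3H]aldosterone, for 42-48 h at 0 °C or 100-120 min at 25 °C. Charcoal (DCC) separation of bound and free.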"}, "[9]": {"target": "T1, Mineralocorticoid receptor (Rattus norvegicus)", "experiment": "In vivo relative Mineralocorticoid activity in Male Sprague-Dawley rats", "format": "functional, organism-based"}, "[10]": {"target": "T1, Mineralocorticoid receptor (Rattus norvegicus)", "experiment": "Agonist activity against Mineralocorticoid receptor after subcutaneous administration in Male Sprague Dawley rats; (+) =positive", "format": "functional, organism-based", "details": "filed as agonist"}, "[11]": {"target": "T1, Mineralocorticoid receptor (Rattus norvegicus)", "experiment": "Antagonist activity against Mineralocorticoid receptor after subcutaneous administration in Male Sprague Dawley rats; (-) = negative", "format": "functional, organism-based", "in_short": "as §2"}, "[12]": {"species_on_record": "Rattus norvegicus", "experiment": "Displacement of [3H]promegestone from progestin receptor of rat uterine cytosol at 0 degree Centigrade", "in_short": "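Uteri from estradiol-primed rats supplied the cytosol. It was incubated with various competitor concentrations and about 1 nM [3H]promegestone for 16-20 h at 0 °C. Bound and free steroid were separated by DCC. RBA (progesterone = 100%) = 100 × ratio of the 50%-inhibition concentrations of standard and competitor.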"}, "[13]": {"target": "T1, Mineralocorticoid receptor (Rattus norvegicus)", "experiment": "Relative potency ompared to Aldosterone;Range 4-187", "format": "functional"}, "[14]": {"target": "T1, Mineralocorticoid receptor (Rattus norvegicus)", "experiment": "Antagonist activity against Mineralocorticoid receptor after subcutaneous administration in Male Sprague Dawley rats; (+) =positive", "format": "functional, organism-based", "details": "filed as antagonist", "in_short": "as §2"}, "[15]": {"target": "T1, Mineralocorticoid receptor (Rattus norvegicus)", "experiment": "Agonist activity against Mineralocorticoid receptor after subcutaneous administration in Male Sprague Dawley rats; (-) = negative", "format": "functional, organism-based"}, "[16]": {"target": "T1, Mineralocorticoid receptor (Rattus norvegicus)", "experiment": "Relative anti-mineralocorticoid potency compared to Spironolactone after oral administration", "format": "functional, organism-based", "in_short": "as §2"}, "[17]": {"target": "T1, Mineralocorticoid receptor (Rattus norvegicus)", "experiment": "Agonist activity against Mineralocorticoid receptor was determined after subcutaneous administration in Male Sprague Dawley rats; (+) =positive", "format": "functional, organism-based", "details": "filed as agonist"}, "[18]": {"target": "T1, Mineralocorticoid receptor (Rattus norvegicus)", "experiment": "Relative potency compared to Aldosterone;Range is 72-216", "format": "functional"}, "[19]": {"target": "T1, Mineralocorticoid receptor (Rattus norvegicus)", "experiment": "Relative potency compared to Aldosterone;Range 4.3-23", "format": "functional"}, "[20]": {"target": "T1, Mineralocorticoid receptor (Rattus norvegicus)", "experiment": "Relative potency compared to Aldosterone;Range 14-224", "format": "functional"}},
  "note": "Calls of active or inactive are those of the source. No cut-off for these calls is given here.",
  "data": [
    {"smiles": "CC12C=CC(=O)C=C1C1CC1C1C2C=CC2(C)C1C1CC1[C@@]21CCC(=O)O1", "note": "(stereo not given in full)", "values": [
      {"measurement": "RBA", "setting": "[1]", "value": 480, "unit": "%"},
      {"measurement": "Activity", "setting": "[2]", "value": "inactive"},
      {"measurement": "Activity", "setting": "[3]", "value": "inactive"},
      {"measurement": "Activity", "setting": "[4]", "value": "Antagonist"},
      {"measurement": "RBA", "setting": "[5]", "value": 250, "unit": "%"},
      {"measurement": "Relative potency", "setting": "[6]", "value": 1.2},
      {"measurement": "RBA", "setting": "[7]", "value": 150, "unit": "%"}
    ]},
    {"smiles": "C[C@]12CC[C@H]3[C@@H](CCC4=CC(=O)CC[C@@]43C)[C@@H]1CC[C@@H]2C(=O)CO", "values": [
      {"measurement": "RBA", "setting": "[8]", "value": 58, "unit": "%"},
      {"measurement": "Relative activity", "setting": "[9]", "value": 1}
    ]},
    {"smiles": "CC12C=CC(=O)C=C1C1CC1C1C2C=CC2(C)C1CC[C@@]21CCC(=O)O1", "note": "(stereo not given in full)", "values": [
      {"measurement": "RBA", "setting": "[1]", "value": 300, "unit": "%"},
      {"measurement": "Activity", "setting": "[10]", "value": "Agonist"},
      {"measurement": "Activity", "setting": "[11]", "value": "inactive"},
      {"measurement": "RBA", "setting": "[5]", "value": 320, "unit": "%"},
      {"measurement": "RBA", "setting": "[12]", "value": 11, "unit": "%"},
      {"measurement": "Relative potency", "setting": "[13]", "value": 4}
    ]},
    {"smiles": "CC12CCC(=O)C=C1[C@H]1C[C@H]1C1C2C=CC2(C)C1CC[C@@]21CCC(=O)O1", "note": "(stereo not given in full)", "values": [
      {"measurement": "RBA", "setting": "[1]", "value": 110, "unit": "%"},
      {"measurement": "Activity", "setting": "[14]", "value": "Antagonist"},
      {"measurement": "Activity", "setting": "[15]", "value": "inactive"},
      {"measurement": "RBA", "setting": "[5]", "value": 88, "unit": "%"},
      {"measurement": "Relative potency", "setting": "[16]", "value": 1.48},
      {"measurement": "RBA", "setting": "[7]", "value": 6.7, "unit": "%"}
    ]},
    {"smiles": "CC12C=CC(=O)C=C1C=CC1C2C=CC2(C)C1C1CC1[C@@]21CCC(=O)O1", "note": "(stereo not given in full)", "values": [
      {"measurement": "RBA", "setting": "[1]", "value": 200, "unit": "%"},
      {"measurement": "Activity", "setting": "[2]", "value": "inactive"},
      {"measurement": "Activity", "setting": "[17]", "value": "Agonist"},
      {"measurement": "RBA", "setting": "[5]", "value": 160, "unit": "%"},
      {"measurement": "Relative potency", "setting": "[18]", "value": 72},
      {"measurement": "RBA", "setting": "[7]", "value": 19, "unit": "%"}
    ]},
    {"smiles": "CC(=O)S[C@@H]1CC2=CC(=O)C=CC2(C)C2C=CC3(C)C(C4CC4[C@@]34CCC(=O)O4)C21", "note": "(stereo not given in full)", "values": [
      {"measurement": "RBA", "setting": "[1]", "value": 350, "unit": "%"},
      {"measurement": "Activity", "setting": "[2]", "value": "inactive"},
      {"measurement": "Activity", "setting": "[3]", "value": "inactive"},
      {"measurement": "Activity", "setting": "[4]", "value": "Antagonist"},
      {"measurement": "RBA", "setting": "[5]", "value": 91, "unit": "%"},
      {"measurement": "Relative potency", "setting": "[19]", "value": 4.3},
      {"measurement": "RBA", "setting": "[7]", "value": 23, "unit": "%"}
    ]},
    {"smiles": "CC12CCC(=O)C=C1C1CC1C1C2C=CC2(C)C1CC[C@@]21CCC(=O)O1", "note": "(stereo not given in full)", "values": [
      {"measurement": "RBA", "setting": "[1]", "value": 30, "unit": "%"},
      {"measurement": "Activity", "setting": "[2]", "value": "inactive"},
      {"measurement": "Activity", "setting": "[17]", "value": "Agonist"},
      {"measurement": "RBA", "setting": "[5]", "value": 580, "unit": "%"},
      {"measurement": "RBA", "setting": "[12]", "value": 56, "unit": "%"},
      {"measurement": "Relative potency", "setting": "[20]", "value": 14}
    ]}
  ]
}
